Assay results from ChEMBL document CHEMBL1687750, “Nonclinical pharmacokinetics of oseltamivir and oseltamivir carboxylate in the central nervous system” (Antimicrob Agents Chemother, 2009).

Tests used:
Brain [1] = assay: AUC (0 to 8 hrs) after iv dose in perfused Sprague-Dawley rat brain at 30 mg/kg; conditions: in vivo
[2] = Terminal half life in perfused Sprague-Dawley rat cerebrospinal fluid at 30 mg/kg, iv; type: ADME, organism-based; set-up: dose 30 mg/kg, route intravenous; conditions: read-out: beta t1/2 (converted)
How it was run: (§1)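 Nonfasted Sprague-Dawley rats given 30 mg/kg i.v. in 0.9% NaCl pH 4.0 by tail vein over 20–30 s. Terminal sampling under isoflurane at 5 min, 0.25, 0.5, 1, 2, 4 and 8 h (4–5 rats/time): plasma, CSF, and brain homogenate, with or without saline perfusion. LC-MS/MS. t1/2, Vss and ratios from noncompartmental analysis of pooled composite concentrations.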

Cerebrospinal fluid [3] = assay: AUC (0 to 8 hrs) after iv dose in non-perfused Sprague-Dawley rat cerebrospinal fluid at 30 mg/kg; conditions: in vivo
Plasma [4] = assay: AUC (0 to 8 hrs) after po dose in perfused Sprague-Dawley rat plasma at 1000 mg/kg; conditions: in vivo
[5] = Cmax in perfused Sprague-Dawley rat brain at 1000 mg/kg, po; type: ADME, organism-based; set-up: dose 1000 mg/kg, route oral
How it was run: (§2)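 Oseltamivir phosphate was given by oral gavage at 1,000 mg/kg free base. Sampling was at 1, 2, 4, 6 and 8 h, with 4 rats per time point, under terminal isoflurane. Blood was taken by cardiac puncture and CSF from the cisterna magna. Brains were perfused transcardially with saline before homogenization. Samples were quantified by LC-MS/MS, with noncompartmental analysis of pooled composite data giving AUC0-8 h and concentration ratios.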

[6] = Cmax in non-perfused Sprague-Dawley rat cerebrospinal fluid at 30 mg/kg, iv; type: ADME, organism-based; set-up: dose 30 mg/kg, route intravenous
How it was run: (§3)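 Nonfasted adult rats received 30 mg/kg in aqueous 0.9% NaCl (pH 4.0) by slow tail-vein injection over 20–30 s. Groups were sampled at 5 min and 0.25, 0.5, 1, 2, 4 and 8 h, with 4–5 rats per time point, under terminal isoflurane. Blood was taken by heart puncture and CSF from the cisterna magna. Brains were homogenized either unperfused or after transcardial saline perfusion. Samples were assayed by LC-MS/MS, and pooled composite data were analyzed noncompartmentally.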

Cerebrospinal fluid [7] = assay: AUC (0 to 8 hrs) after iv dose in perfused Sprague-Dawley rat cerebrospinal fluid at 30 mg/kg; conditions: in vivo
[8] = Cmax in perfused Sprague-Dawley rat plasma at 1000 mg/kg, po; type: ADME, organism-based; set-up: dose 1000 mg/kg, route oral
How it was run: as §2

[9] = Terminal half life in non-perfused Sprague-Dawley rat plasma at 30 mg/kg, iv; type: ADME, organism-based; set-up: dose 30 mg/kg, route intravenous; conditions: read-out: beta t1/2 (converted)
How it was run: as §1

[10] = Terminal half life in perfused Sprague-Dawley rat plasma at 30 mg/kg, iv; type: ADME, organism-based; set-up: dose 30 mg/kg, route intravenous; conditions: read-out: beta t1/2 (converted)
How it was run: as §1

[11] = […] of Spodoptera frugiperda Sf9 cells over expressing human MRP1; type: ADME, cell-based
How it was run: (§4)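 Membrane vesicles (20–50 µg) from insect cells expressing recombinant human BCRP1, MRP1 or MRP3 were prewarmed at 37°C. They were incubated for 60 s at 37°C with 14C-oseltamivir (3.8 µM) or OC (3.1 µM), with or without 5 mM ATP, in sucrose/KNO3/Mg(NO3)2/HEPES-Tris pH 7.4. The reaction was stopped with ice-cold buffer containing taurocholate, followed by rapid nitrocellulose filtration and scintillation counting. Determinations were in triplicate.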

[12] = AUC (0 to 8 hrs) ratio in cerebrospinal fluid to brain in perfused Sprague-Dawley rat at 1000 mg/kg, po; type: ADME, organism-based; set-up: dose 1000 mg/kg, route oral; conditions: in vivo
How it was run: as §2

[13] = Cmax in perfused Sprague-Dawley rat cerebrospinal fluid at 1000 mg/kg, po; type: ADME, organism-based; set-up: dose 1000 mg/kg, route oral
How it was run: as §2

[14] = Terminal half life in non-perfused Sprague-Dawley rat cerebrospinal fluid at 30 mg/kg, iv; type: ADME, organism-based; set-up: dose 30 mg/kg, route intravenous; conditions: read-out: beta t1/2 (converted)
How it was run: as §1

[15] = Permeability from […] of Spodoptera frugiperda Sf9 cells over expressing human MRP3; type: ADME, cell-based
How it was run: as §4

[16] = Cmax in non-perfused Sprague-Dawley rat plasma at 30 mg/kg, iv; type: ADME, organism-based; set-up: dose 30 mg/kg, route intravenous
How it was run: as §3

Cerebrospinal fluid [17] = assay: AUC (0 to 8 hrs) after po dose in perfused Sprague-Dawley rat cerebrospinal fluid at 1000 mg/kg; conditions: in vivo
[18] = Cmax in non-perfused Sprague-Dawley rat brain at 30 mg/kg, iv; type: ADME, organism-based; set-up: dose 30 mg/kg, route intravenous
How it was run: as §3

[19] = Cmax in perfused Sprague-Dawley rat brain at 30 mg/kg, iv; type: ADME, organism-based; set-up: dose 30 mg/kg, route intravenous
How it was run: as §3

[20] = Permeability from […] of Spodoptera frugiperda Sf9 cells over expressing human BCRP1; type: ADME, cell-based
How it was run: as §4

Brain [21] = assay: Ratio of AUC (0 to infinity) after iv dose to AUC (0 to 8 hrs) after po dose in perfused Sprague-Dawley rat brain at 1000 mg/kg; type: ADME, organism-based; set-up: dose 1000 mg/kg, route oral; conditions: in vivo
How it was run: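 Sprague-Dawley rats, nonfasted. i.v.: 30 mg/kg in 0.9% NaCl pH 4.0, slow tail-vein injection, sampled at 5 min and 0.25–8 h. Oral gavage: 1,000 mg/kg free base, sampled 1–8 h. Four or five rats per time point, with cardiac blood and cisterna magna CSF. Brains taken with or without saline transcardial perfusion (oral study perfused). LC-MS/MS. AUC by noncompartmental analysis of pooled composite data.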

[22] = AUC (0 to 8 hrs) ratio in cerebrospinal fluid to plasma in perfused Sprague-Dawley rat at 1000 mg/kg, po; type: ADME, organism-based; set-up: dose 1000 mg/kg, route oral; conditions: cerebrospinal fluid and plasma, read-out: Ratio AUC
How it was run: as §2

[23] = AUC (0 to 8 hrs) ratio in brain to plasma in perfused Sprague-Dawley rat at 1000 mg/kg, po; type: ADME, organism-based; set-up: dose 1000 mg/kg, route oral; conditions: brain and plasma, read-out: Ratio AUC
How it was run: as §2

[24] = Terminal half life in perfused Sprague-Dawley rat brain at 30 mg/kg, iv; type: ADME, organism-based; set-up: dose 30 mg/kg, route intravenous; conditions: read-out: beta t1/2 (converted)
How it was run: as §1

Plasma [25] = assay: AUC (0 to 8 hrs) after iv dose in perfused Sprague-Dawley rat plasma at 30 mg/kg; conditions: in vivo
Brain [26] = assay: AUC (0 to 8 hrs) after iv dose in non-perfused Sprague-Dawley rat brain at 30 mg/kg; conditions: in vivo
[27] = Cmax in perfused Sprague-Dawley rat cerebrospinal fluid at 30 mg/kg, iv; type: ADME, organism-based; set-up: dose 30 mg/kg, route intravenous
How it was run: as §3

[28] = Terminal half life in non-perfused Sprague-Dawley rat brain at 30 mg/kg, iv; type: ADME, organism-based; set-up: dose 30 mg/kg, route intravenous; conditions: read-out: beta t1/2 (converted)
How it was run: as §1

[29] = Cmax in perfused Sprague-Dawley rat plasma at 30 mg/kg, iv; type: ADME, organism-based; set-up: dose 30 mg/kg, route intravenous
How it was run: as §3

Brain [30] = assay: Cmax in perfused Sprague-Dawley rat brain assessed as active metabolite oseltamivir carboxylate level at 30 mg/kg, iv; type: ADME, organism-based; set-up: dose 30 mg/kg, route intravenous; conditions: in vivo
How it was run: as §3

[31] = Prodrug conversion in 42 days old male rat liver S9 fractions assessed as paranitrophenol generation rate assessed per mg of protein per min; type: ADME, subcellular, S9 fraction
How it was run: (§5)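 Control esterase activity was measured by incubating 100 µM p-nitrophenyl acetate (final) with 0.05 mg rat brain or liver S9 protein in 1.5 ml Tris-HCl pH 7.4 for 1 min at 37°C. Reactions were quenched with acetonitrile, and product was quantified by HPLC-UV against external standards. The no-protein blank rate was subtracted, and rate was expressed per mg protein per min.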

[32] = Prodrug conversion in 42 days old male rat brain S9 fractions assessed as paranitrophenol generation rate assessed per mg of protein per min; type: ADME, tissue-based
How it was run: as §5

[33] = Prodrug conversion in commercial liver S9 fractions assessed as paranitrophenol generation rate assessed per mg of protein per min; type: ADME, subcellular, Liver S9 fraction
[34] = AUC ratio in cerebrospinal fluid to plasma in Sprague-Dawley rat at 30 mg/kg, iv; type: ADME, organism-based; set-up: dose 30 mg/kg, route intravenous; conditions: cerebrospinal fluid and plasma, read-out: Ratio AUC
How it was run: as §3

Row | SMILES | AUC (Brain [1]) | half-life [2] | AUC (Cerebrospinal fluid [3]) | AUC (Plasma [4]) | Cmax [5] | Cmax [6] | AUC (Cerebrospinal fluid [7]) | Cmax [8] | half-life [9] | half-life [10] | permeability [11] | Ratio AUC [12] | Cmax [13] | half-life [14] | permeability [15] | Cmax [16] | AUC (Cerebrospinal fluid [17]) | Cmax [18] | Cmax [19] | permeability [20] | further results
1 | CCC(CC)O[C@@H]1C=C(C(=O)O)C[C@H](N)[C@H]1NC(C)=O [OSELTAMIVIR CARBOXYLATE] | 305 | 0.382 h | 128 | 286000 | 641 ng/g | 227 ng/mL | 137 | 49700 ng/mL | 1.64 h | 1.69 h | impermeable | 0.64 | 363 ng/mL | 0.342 h | impermeable | 72300 ng/mL | 1940 | 1710 ng/g | 605 ng/g | impermeable | Ratio AUC (Brain [21]): 3450; Kp [22]: 0.007; Kp [23]: 0.01; half-life [24]: 0.478 h; AUC (Plasma [25]): 33800; AUC (Brain [26]): 687; Cmax [27]: 249 ng/mL; half-life [28]: 0.379 h; Cmax [29]: 86300 ng/mL; Cmax (Brain [30]): 75.5 ng/g
2 | CCOC(=O)C1=C[C@@H](OC(CC)CC)[C@H](NC(C)=O)[C@@H](N)C1 [OSELTAMIVIR] | 1160 | 0.812 h | 450 | 107000 | 2310 ng/g | 897 ng/mL | 472 | 16300 ng/mL | 1.35 h | 1.59 h | impermeable | 0.55 | 1120 ng/mL | 0.813 h | impermeable | 12000 ng/mL | 7470 | 712 ng/g | 491 ng/g | impermeable | Activity [31]: 1446 nmol; Activity [32]: 112 nmol; Activity [33]: 482 nmol; Kp [34]: 0.09; AUC (Brain [21]): 13600 ng·h/g; Kp [22]: 0.07; Kp [23]: 0.12; half-life [24]: 1.51 h; AUC (Plasma [25]): 5330; AUC (Brain [26]): 1310; Cmax [27]: 921 ng/mL; half-life [28]: 2.45 h; Cmax [29]: 12500 ng/mL
